Converted amounts (≈) assume the structure as drawn.

Assay [1] concerns Aspergillus niger. Nature of the assay: microbe, parasite or virus in culture. To be noted: van Tiegen BAM4 ATCC 6275, 168 h. The assay is classed as functional.
Assay [2] concerns Aspergillus versicolor. Nature of the assay: microbe, parasite or virus in culture. The assay is classed as functional. Conditions: BAM8 ATCC 11730, 168 h.
For assay [3], the system named is Paecilomyces variotii. Nature of the assay: microbe, parasite or virus in culture. The assay is classed as functional. Conditions: BAM19 ATCC 18502, 168 h.
The test system of assay [4] is Talaromyces funiculosus. Nature of the assay: microbe, parasite or virus in culture. Type of assay: functional. To be noted: BAM22 ATCC 11797, 168 h.
Assay [5] deals with Trichoderma viride. Description: Antifungal activity against Trichoderma viride Pers after 7 days by microtiter method. Conditions: 168 h. The assay is classed as functional.
Assay [6] has as its system Penicillium cyclopium. Nature of the assay: Antifungal activity against Penicillium cyclopium Westling after 7 days by microtiter method. Type of assay: functional. Conditions: 168 h.
The test system of assay [7] is Aureobasidium pullulans. Description: microbe, parasite or virus in culture. Type of assay: functional. Conditions: BAM10 ATCC 9348, 168 h.
The test system of assay [8] is Chaetomium globosum. Description: microbe, parasite or virus in culture. To be noted: BAM12 ATCC 6205, 168 h. Type of assay: functional.
Assay [9] deals with MCF7. Description: cells. Type of assay: functional, cell-based. Conditions: Homo sapiens, MCF7, 72 h.
In assay [10] the test system is MDA-MB-231. Nature of the assay: cells. Type of assay: functional, cell-based. Conditions: Homo sapiens, MDA-MB-231, 72 h.
Assay [11] has as its system DLD-1. Description: cells. The assay is classed as functional, cell-based. Conditions: Homo sapiens, DLD-1, 72 h.
The subject of assay [12] is LoVo. Description: cells. Type of assay: functional, cell-based. To be noted: Homo sapiens, 72 h.
A short description of assay [13]: cells. The assay is classed as cell-based. Conditions: Homo sapiens, 72 h.
Assay [14] deals with SK-OV-3. Nature of the assay: cells. The assay is classed as functional, cell-based. Conditions: Homo sapiens, SK-OV-3, 72 h.
The test system of assay [15] is SK-OV-3. Nature of the assay: cells. Type of assay: functional, cell-based. To be noted: Homo sapiens, SK-OV-3, 72 h. This is another data set of the same source.
Assay [16] has as its system Aspergillus niger. Nature of the assay: Fungicidal activity against Aspergillus niger van Tiegen BAM4 ATCC 6275 after 7 days by microtiter method. The assay is classed as functional. To be noted: van Tiegen BAM4 ATCC 6275, 168 h. Summed up:
(§1)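 Single-spore isolates kept on PDA slants. Spore suspensions ([…] CFU/mL) taken from two-week slants. Compound stock was 10 mg in 200 µL methanol; 10 µL of stock added to 100 µL PDA (39 g/L) per well, then 10 µL spores. Incubated aerobically 7 days, 28±1°C, RH >95%, dark. Growth scored on a three-point scale (+/±/−). Triplicates, with untreated and IPBC controls.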

Assay [17] relates to Aspergillus versicolor. Nature of the assay: Fungicidal activity against Aspergillus versicolor BAM8 ATCC 11730 after 7 days by microtiter method. Type of assay: functional. Conditions: BAM8 ATCC 11730, 168 h. Summed up:
as §1

Assay [18] deals with Paecilomyces variotii. Description: Fungicidal activity against Paecilomyces variotii BAM19 ATCC 18502 after 7 days by microtiter method. Type of assay: functional. To be noted: BAM19 ATCC 18502, 168 h. Summed up: as §1
Assay [19] relates to Talaromyces funiculosus. Description: Fungicidal activity against Penicillium funiculosum BAM22 ATCC 11797 after 7 days by microtiter method. The assay is classed as functional. To be noted: BAM22 ATCC 11797, 168 h. The gist of the method:
as §1

In assay [20] the test system is Trichoderma viride. Nature of the assay: Fungicidal activity against Trichoderma viride Pers after 7 days by microtiter method. Type of assay: functional. Conditions: 168 h. Summed up: as §1
Assay [21] relates to Penicillium cyclopium. Description: Fungicidal activity against Penicillium cyclopium Westling after 7 days by microtiter method. The assay is classed as functional. Conditions: 168 h. Summed up:
as §1

Assay [22] has as its system Aureobasidium pullulans. Description: Fungicidal activity against Aureobasidium pullulans BAM10 ATCC 9348 after 7 days by microtiter method. Type of assay: functional. Conditions: BAM10 ATCC 9348, 168 h. Summed up: as §1
The subject of assay [23] is Chaetomium globosum. Description: Fungicidal activity against Chaetomium globosum BAM12 ATCC 6205 after 7 days by microtiter method. The assay is classed as functional. To be noted: BAM12 ATCC 6205, 168 h. Summed up:
as §1

As for `CCCSc1ccc2c(cc1=O)[C@@H](NC(C)=O)CCc1cc(OC)c(OC)c(OC)c1-2`, the MFC in assay [1], in assay [2], in assay [3], in assay [4] and in assay [5] was more than 4000 µg/mL each time. Moreover, the MIC in assay [6], in assay [7] and in [8] was more than 4000 µg/mL in each case.

`CCCCSc1ccc2c(cc1=O)[C@@H](N)CCc1cc(OC)c(OC)c(OC)c1-2`: the IC50 (as a rule, the concentration needed to halve the response being measured) was 1460 nM in assay [9]; 4180 nM in assay [10]; 720 nM in assay [11]; 1870 nM in assay [12]; 2170 nM in assay [13]; 9 nM in assay [14]. For the same compound, the IC50 in [15] is 62 nM. Also, the MFC in assay [1] is more than 4000 µg/mL; in [2], more than 4000 µg/mL; in [3] it was 1000 µg/mL (≈ 2.41 mM); in [4] it was 1000 µg/mL (≈ 2.41 mM); in assay [5], 2000 µg/mL (≈ 4.81 mM); in assay [16], more than 4000 µg/mL. Further, the MFC in [17] was more than 4000 µg/mL; in assay [18], 1000 µg/mL (≈ 2.41 mM); in assay [19] it was 1000 µg/mL (≈ 2.41 mM); in [20], 2000 µg/mL (≈ 4.81 mM); in [21] it was 260 µg/mL (≈ 0.626 mM); in assay [22], 260 µg/mL (≈ 0.626 mM). Besides, the MFC in assay [23] was 130 µg/mL (≈ 0.313 mM). Also, the results for the MIC in [6], in assay [7] and in [8] were 260 µg/mL (≈ 0.626 mM), 260 µg/mL (≈ 0.626 mM) and 130 µg/mL (≈ 0.313 mM), respectively.

With `CCSc1ccc2c(cc1=O)[C@@H](N)CCc1cc(OC)c(OC)c(OC)c1-2`, the IC50 worked out at 1620 nM in assay [9]; 3550 nM in assay [10]; 510 nM in [11]; 390 nM in assay [12]; 150 nM in [13]; 305 nM in [14]. This compound yielded an IC50 in assay [15] of 409 nM. The MFC in assay [1], in assay [2], in assay [3], in assay [4] and in assay [5] was more than 4000 µg/mL throughout. The MIC in assay [6], in assay [7] and in assay [8] was more than 4000 µg/mL throughout.

Consider `CCSc1ccc2c(cc1=O)[C@@H](NC(C)=O)CCc1cc(OC)c(OC)c(OC)c1-2`, for which the MFC in [1], in assay [2], in assay [3], in assay [4] and in [5] was more than 4000 µg/mL each time. Besides, the MIC in assay [6], in assay [7] and in [8] was more than 4000 µg/mL each time.

In the case of `CCCCSc1ccc2c(cc1=O)[C@@H](NC(C)=O)CCc1cc(OC)c(OC)c(OC)c1-2`, the MFC in [1], in [2], in assay [3], in assay [4] and in assay [5] was more than 4000 µg/mL each time. Besides, the MIC in [6], in assay [7] and in assay [8] was more than 4000 µg/mL in each case.

For the compound `COc1cc2c(c(OC)c1OC)-c1ccc(SC(C)C)c(=O)cc1[C@@H](NC(C)=O)CC2`, the MFC in [1], in assay [2], in assay [3], in assay [4] and in [5] was more than 4000 µg/mL each time. Besides, the MIC in [6], in assay [7] and in assay [8] was more than 4000 µg/mL each time.

(Values after ChEMBL document CHEMBL4257561, “7-Deacetyl-10-alkylthiocolchicine derivatives - new compounds with potent anticancer and fungicidal activity” (Medchemcomm, 2018).)
